Data set [1] deals with Junin virus. Nature of the data set: Antiviral activity against Junin virus IV4454 infected in african green monkey Vero cells assessed as reduction in virus yield after 48 hrs by plaque assay. The data set is classed as functional, organism-based. Conditions: Mammarenavirus juninense.
Data set [2] is described as follows: (§1) Cytotoxicity against african green monkey Vero cells after 48 hrs by MTT assay. Conditions: chlorocebus sabaeus, Vero cells. The data set is classed as cell-based, Chlorocebus sabaeus. A digest of the protocol:
(§2)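 Confluent Vero cultures were exposed to a range of compound concentrations, three wells per concentration, for 48 h at 37 °C. Viability was read by MTT at 595 nm. CC₅₀ is the concentration reducing MTT signal by 50% versus untreated controls. Mean of three determinations.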
(Tetrazolium dyes change colour on reduction, which living cells bring about.)

A short description of data set [3]: Selectivity index, ratio of CC50 for african green monkey Vero cells to EC50 for Junin virus IV4454 infected in african green monkey Vero cells. The data set is classed as toxicity, cell-based. To be noted: read-out: Selectivity Index.
Data set [4] deals with Junin virus. Nature of the data set: Antiviral activity against Junin virus IV4454 infected in african green monkey Vero cells assessed as reduction in virus yield treated for 1.5 hrs before viral infection measured by plaque assay relative to control. The data set is classed as functional, organism-based. Conditions: Mammarenavirus juninense.
Data set [5] deals with Junin virus. Nature of the data set: Antiviral activity against Junin virus IV4454 infected in african green monkey Vero cells assessed as reduction in virus yield at 50 to 200 uM treated for 1.5 hrs before viral infection measured by plaque assay relative to control. The data set is classed as functional, Mammarenavirus juninense.
In a further data set the test system is Vero. Described as §1. The data set is classed as cell-based, Chlorocebus sabaeus. Conditions: Chlorocebus sabaeus, Vero, 48 h. A digest of the protocol: as §2

SMILES strings stand for the structures.

For orientation: EC50 means the concentration needed to bring the measured effect to its halfway point. Usually CC50 stands for the concentration at which the toxic effect on the cells reaches its halfway point. As for `CO[C@@H]1[C@H]2OC(C)(C)O[C@H]2O[C@@H]1C(=O)c1cnc2sc(C(=O)c3ccc(Cl)cc3)cn12`, in the data set on Junin virus [1], the EC50 was 0.8 µM. Besides, half-maximal cytotoxicity in data set [2] (CC50 at 48 h) was put at 371 µM. For the same compound, the selectivity ratio in data set [3] was determined as 464.
For `CO[C@@H]1[C@H]2OC(C)(C)O[C@H]2O[C@@H]1C(=O)c1cn2cc(C(=O)c3ccc(Cl)cc3)nc2s1`, the EC50 in the data set on Junin virus [1] came to 11.9 µM. This compound yielded a CC50 at 48 h in data set [2] of more than 400 µM. Further, in data set [3], the selectivity ratio was more than 33.6.
In the case of `CO[C@@H]1[C@H]2OC(C)(C)O[C@H]2O[C@@H]1C(=O)c1cnc2sc(C(=O)c3ccc(F)cc3)cn12`, in the data set with Junin virus [1], the EC50 was determined as 78.3 µM. In data set [2], this compound yielded a 50% cytotoxic concentration (CC50) at 48 h of more than 400 µM. Further, in data set [3], the selectivity ratio is more than 5.1.
With `CO[C@@H]1[C@H]2OC(C)(C)O[C@H]2O[C@@H]1C(=O)c1cn2cc(C(=O)c3ccccc3)nc2s1`, the EC50 in the data set on Junin virus [1] turned out to be 12.3 µM. Moreover, the CC50 at 48 h in data set [2] is more than 400 µM. For the same compound, in data set [3], the selectivity ratio is more than 32.5.
On to `COC1[C@@H](C(=O)c2cnc3sc(C(=O)c4ccccc4)cn23)O[C@@H]2OC(C)(C)O[C@H]12` (single isomer, unassigned), for which the EC50 with Junin virus [1] is 18.5 µM. Also, the CC50 at 48 h in data set [2] is more than 400 µM. Besides, the selectivity ratio in data set [3] was more than 21.6.
On to `COC1[C@@H](C(=O)c2cnc3sc(C(=O)c4ccc(Br)cc4)cn23)O[C@@H]2OC(C)(C)O[C@H]12` (single isomer, unassigned), for which, in the data set with Junin virus [4], the inhibition result was “Dose-dependent effect”. The “fold change (FC)” value in the data set with Junin virus [5] is 15. Also, the EC50 in the data set on Junin virus [1] was determined as 1.1 µM. The compound also displayed a CC50 at 48 h in data set [2] of 295 µM. Further, in data set [3], the selectivity ratio was 268.
`CC(=O)O[C@@H]1[C@H]2OC(C)(C)O[C@H]2O[C@@H]1C(=O)c1cnc2sc(C(=O)c3ccc(F)cc3)cn12`: the EC50 in the data set with Junin virus [1] was 4.9 µM. In addition, the CC50 at 48 h in data set [2] is more than 400 µM. Further, the selectivity ratio in data set [3] was more than 81.6.
On the same counts, the results for `CO[C@@H]1[C@H]2OC(C)(C)O[C@H]2O[C@@H]1C(=O)c1cn2cc(C(=O)c3ccc(F)cc3)nc2s1` are 2.9 µM, more than 400 µM and more than 138.
As a reminder, the IC50 is the concentration that gives 50% inhibition. `NC(=O)c1ncn([C@@H]2O[C@H](CO)[C@@H](O)[C@H]2O)n1` [RIBAVIRIN]: the EC50 with Junin virus [1] is 18.5 µM. For the same compound, in the data set with Vero, the IC50 is more than 400 µM. In addition, in data set [3], the selectivity ratio was more than 21.6.
Consider `CO[C@@H]1[C@H]2OC(C)(C)O[C@H]2O[C@@H]1C(=O)c1cn2cc(C(=O)c3ccc(Br)cc3)nc2s1`, for which the EC50 in the data set with Junin virus [1] amounted to 4.3 µM. The compound also showed a CC50 at 48 h in data set [2] of 351 µM. For the same compound, the selectivity ratio in data set [3] was 81.6.
Consider `CC(=O)O[C@@H]1[C@H]2OC(C)(C)O[C@H]2O[C@@H]1C(=O)c1cnc2sc(C(=O)c3ccc(Cl)cc3)cn12`, for which the EC50 in the data set with Junin virus [1] was determined as 7.5 µM. In data set [2], this compound gave a CC50 at 48 h of 70 µM. The selectivity ratio in data set [3] was found to be 9.3.
As to `CC(=O)O[C@@H]1[C@H]2OC(C)(C)O[C@H]2O[C@@H]1C(=O)c1cnc2sc(C(=O)c3ccccc3)cn12`, the EC50 in the data set with Junin virus [1] was 7.9 µM. This compound returned a CC50 at 48 h in data set [2] of more than 400 µM. The selectivity ratio in data set [3] is more than 50.6.
For `CC(=O)O[C@@H]1[C@H]2OC(C)(C)O[C@H]2O[C@@H]1C(=O)c1cnc2sc(C(=O)c3ccc(Br)cc3)cn12`, the EC50 in the data set on Junin virus [1] came out at 5.6 µM. For the same compound, the midpoint of cytotoxicity in data set [2], the CC50 at 48 h, lay at 139 µM. The selectivity ratio in data set [3] is 24.8.

(Values after ChEMBL document CHEMBL1649388, “Imidazo[2,1-b]thiazole carbohydrate derivatives: Synthesis and antiviral activity against Junin virus, agent of Argentine hemorrhagic fever” (Eur J Med Chem, 2011).)
